Assay results pooled from the literature.
Each line is one published result; the experiments were not run side by side.
FLT3 D835H: Receptor-type tyrosine-protein kinase FLT3 (FLT3, Homo sapiens, UniProt P36888, D835H)
FLT3 D835Y: Receptor-type tyrosine-protein kinase FLT3 (FLT3, Homo sapiens, UniProt P36888, D835Y)
FLT3 D835V: Receptor-type tyrosine-protein kinase FLT3 (FLT3, Homo sapiens, UniProt P36888, D835V)
FLT3 K663Q: Receptor-type tyrosine-protein kinase FLT3 (FLT3, Homo sapiens, UniProt P36888, K663Q)
FLT3 N841I: Receptor-type tyrosine-protein kinase FLT3 (FLT3, Homo sapiens, UniProt P36888, N841I)
FLT3 autoinhibited: Receptor-type tyrosine-protein kinase FLT3, autoinhibited (FLT3, Homo sapiens, UniProt P36888)
FLT3: Receptor-type tyrosine-protein kinase FLT3 (FLT3, Homo sapiens, UniProt P36888)
FLT3 R834Q: Receptor-type tyrosine-protein kinase FLT3 (FLT3, Homo sapiens, UniProt P36888, R834Q)

SMILES | target | assay | conditions | remaining binding
CN(C)c1ncnc(-c2ccc3nc(Nc4cc(CN5CCN(C(=O)CC(F)(F)F)CC5)ccn4)[nH]c3c2)c1Cl | FLT3 D835H | cell-free assay, competition with immobilised ligand | 1 µM | 42%
CN1CCN(c2ccc(Nc3nccc(-c4cccc([N+](=O)[O-])c4)n3)cc2C(F)(F)F)CC1 | FLT3 D835Y | binding | 10 µM | 0%
N[C@H]1CCN(c2nccc(-c3cnn4ncccc34)n2)C1 | FLT3 D835V | binding | 1 µM | 61%
O=C(c1ccc(Nc2nccc(-c3cc4ccccc4s3)n2)cc1)N1CCC(N2CCCC2)CC1 | FLT3 D835H | binding, competition with immobilised ligand | 1 µM | 29%
Cc1cnn2ncc(-c3ccnc(N(C)C)n3)c2c1 | FLT3 K663Q | binding | 1 µM | 100%
CN1CCN(c2ccc(Nc3nccc(-c4ccccc4)n3)cc2C(F)(F)F)CC1 | FLT3 N841I | binding | 10 µM | 3.5%
F[C@@H]1CCN(c2nccc(-c3cnn4ncccc34)n2)C1 | FLT3 autoinhibited | binding | 1 µM | 100%
c1cncc(-c2cccc(Nc3nccc(NC4CCCCC4)n3)c2)c1 | FLT3 N841I | binding, competition with immobilised ligand | 10 µM | 1.6%
O=C(c1ccc(Nc2ncc(Cl)c(-c3ccc(Cl)s3)n2)cc1)N1CCC(N2CCCC2)CC1 | FLT3 D835H | binding, competition with immobilised ligand | 1 µM | 2.3%
CN(C)c1nccc(-c2cnn3ncccc23)n1 | FLT3 D835Y | binding | 1 µM | 100%
CC1=C(C#N)C(c2ccc3c(c2)c(NC(=O)c2ccccc2C)nn3C)C(C#N)=C(C)N1 | FLT3 N841I | cell-free assay, competition with immobilised ligand | 1 µM | 74%
N#Cc1ccccc1CSc1nnc2c(n1)[nH]c1ccccc12 | FLT3 | binding, competition with immobilised ligand | 10 µM | 84%
O=C(O)[C@H]1[C@H](Cn2nnc3ccccc3c2=O)CC[C@@H]1C(=O)c1ccc(OCCC2CCOCC2)cc1 | FLT3 R834Q | cell-free assay, competition with immobilised ligand | 1 µM | 96%
COc1cnc(Nc2cccc(S(N)(=O)=O)c2)nc1N1CCN(c2ccccc2)C(=O)C1 | FLT3 N841I | binding, competition with immobilised ligand | 1 µM | 96%
O=C(NCCCN1CCOCC1)c1ccc(Nc2nccc(-c3cc4ccccc4s3)n2)cc1 | FLT3 D835H | binding, competition with immobilised ligand | 1 µM | 30%
O=C(Nc1cnc(Oc2ccc(F)cc2)nc1)N1CCc2ncccc2[C@@H]1c1ccc(F)cc1 | FLT3 autoinhibited | cell-free assay, competition with immobilised ligand | 1 µM | 90%
CN(c1nccc(-c2cnn3ncccc23)n1)C1CC1 | FLT3 R834Q | binding | 1 µM | 100%

SMILES | target | assay | conditions | remaining binding
C=CC(=O)N1CCC(C(=O)NCC(=O)N2CCN(c3nc(-c4cnc(N)nc4C(F)F)nc(N4CCOCC4)n3)CC2)CC1 | FLT3 D835H | binding, competition with immobilised ligand | 1 µM | 100%
Cc1cnc(Nc2ccc(C(=O)N3CCC(N4CCCC4)CC3)cc2)nc1-c1cc2ccccc2s1 | FLT3 N841I | binding, competition with immobilised ligand | 1 µM | 0%
COc1ccnn2ncc(-c3ccnc(N(C)C)n3)c12 | FLT3 D835V | binding | 1 µM | 81%
O=C(NCC1CCOCC1)c1n[nH]cc1NC(=O)c1c(F)cccc1F | FLT3 D835H | binding, competition with immobilised ligand | 1 µM | 98%
Nc1ncc2c(n1)-c1c([nH]c3ccc(C#CC4CC4)cc13)CCCC2 | FLT3 | binding, competition with immobilised ligand | 1 µM | 96%
COc1ncc2cc3ccccc3nc2c1C#N | Receptor-type tyrosine-protein kinase FLT3 (FLT3, Homo sapiens, UniProt P36888, ITD) | cell-free assay, competition with immobilised ligand | 5 µM | 94%
CCN1CCN(Cc2ccc(C(=O)Nc3ccc(C)c(Oc4ccc5c(c4)CC(=O)N5)c3)cc2C(F)(F)F)CC1 | FLT3 N841I | binding, competition with immobilised ligand | 1 µM | 81%
CNC(=O)[C@@H]1CC[C@@H](n2c(-c3ccc4cnccc4c3)nc3ccc(C(=O)NCc4cccc(C(N)=O)c4)cc32)C1 | FLT3 K663Q | binding, competition with immobilised ligand | 1 µM | 99%
Cc1c(C(=O)O)cc(-c2ccc(C3CCNCC3)cc2)c2ccc(-c3ccc(C(F)(F)F)cc3)cc12 | FLT3 | binding, competition with immobilised ligand | 1 µM | 100%
O=C(NCCCN1CCOCC1)c1ccc(Nc2ncc(Cl)c(-c3ccc(Cl)s3)n2)cc1 | FLT3 K663Q | binding, competition with immobilised ligand | 1 µM | 2%
CC1CCCN1c1nccc(-c2cnn3ncccc23)n1 (stereo not shown) | FLT3 D835Y | binding | 1 µM | 100%
Cc1c(NC(=O)c2cc(C(N)=O)nc3cc(F)ccc23)c(C(F)(F)F)nn1Cc1ccc(C(C)(C)C)cc1 | FLT3 R834Q | cell-free assay, competition with immobilised ligand | 1 µM | 100%
C[C@@H](c1ccc(-n2cnc3c(N)ncnc32)cc1)N1CCc2nn(C)c(Cc3ccccc3)c2C1=O | FLT3 K663Q | binding, competition with immobilised ligand | 0.1 µM | 77%
Cc1noc([C@H]2C[C@@H](c3ccc(C(F)(F)F)cc3)CN(C(=O)N3CCS(=O)(=O)C3)C2)n1 | FLT3 R834Q | cell-free assay, competition with immobilised ligand | 1 µM | 91%
O=C(Nc1c[nH]nc1C(=O)NC1CCNCC1)c1cc(F)cc(F)c1 | FLT3 autoinhibited | binding, competition with immobilised ligand | 1 µM | 85%
COc1cnc(Nc2cccc(S(N)(=O)=O)c2)nc1N1CCN(c2ccccc2)CC1 | FLT3 K663Q | binding, competition with immobilised ligand | 1 µM | 36%
CO[C@@H](C)c1c(Nc2ccc([C@H](N(C)C(=O)C3CCS(=O)(=O)CC3)C(F)(F)F)cc2)cnc2cc(Cl)nn12 | FLT3 D835Y | cell-free assay, competition with immobilised ligand | 1 µM | 59%
